Where “and” joins values, the source holds several entries; their conditions need not be identical. Equal values may be shown once.
Legend:
D(2) dopamine receptor [1] = molecular target: T1, D(2) dopamine receptor (Homo sapiens, UniProt P14416); assay: Displacement of [3H]-sulpiride from human D2 receptor expressed in HEK293 cells at 100 nM after 150 mins by liquid scintillation counting method relative to control; type: cell-based
D(3) dopamine receptor [2] = molecular target: T2, D(3) dopamine receptor (Homo sapiens, UniProt P35462); assay: Agonist activity at human D3 receptor expressed in HEK293 cells assessed as inhibition of forskolin-induced cAMP accumulation after 4 hrs by luciferase reporter gene assay; type: functional, cell-based
T2 sequence (P35462 whole entry): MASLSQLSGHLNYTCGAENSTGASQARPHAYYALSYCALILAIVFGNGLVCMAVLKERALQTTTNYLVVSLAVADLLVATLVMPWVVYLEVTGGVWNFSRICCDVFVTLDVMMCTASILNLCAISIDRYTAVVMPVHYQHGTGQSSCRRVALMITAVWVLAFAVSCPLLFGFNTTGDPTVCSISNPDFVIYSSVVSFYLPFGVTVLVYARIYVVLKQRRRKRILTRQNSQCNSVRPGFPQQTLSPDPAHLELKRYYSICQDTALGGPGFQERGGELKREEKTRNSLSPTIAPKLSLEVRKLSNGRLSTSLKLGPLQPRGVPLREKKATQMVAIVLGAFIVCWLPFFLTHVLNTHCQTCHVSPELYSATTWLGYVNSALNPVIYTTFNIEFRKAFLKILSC

Homo sapiens = species: Homo sapiens; assay: Selectivity ratio of Ki for human D2 receptor expressed in HEK293 cells to Ki for human D3 receptor expressed in HEK293 cells; type: cell-based
D(3) dopamine receptor [3] = molecular target: T2, D(3) dopamine receptor; assay: Displacement of [3H]-sulpiride from human D3 receptor expressed in HEK293 cells after 150 mins by liquid scintillation counting method; type: cell-based
D(2) dopamine receptor [4] = molecular target: T1, D(2) dopamine receptor; assay: Displacement of [3H]-sulpiride from human D2 receptor expressed in HEK293 cells after 150 mins by liquid scintillation counting method; type: cell-based
In short: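 HEK 293 cells transfected with D2R plasmid, cultured in MEM without then with fetal bovine serum (4 h, 24 h). Seeded overnight, then intact cells incubated with [3H]-sulpiride (2.2 nM) plus compounds for 150 min at 4 °C. Cells were rinsed in ice-cold MEM, lysed in 1% SDS, and counted by liquid scintillation. IC50 from nonlinear dose-response fit; Ki by Cheng-Prusoff.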

D(3) dopamine receptor [5] = molecular target: T2, D(3) dopamine receptor; assay: Potency index, ratio of N-(4-(4-(2,4-dichlorophenyl)piperazin-1-yl)butyl)-1H-indole-2-carboxamide hydrochloride Ki to compound Ki for displacement of [3H]-sulpiride from human D3 receptor expressed in HEK293 cells; type: cell-based
D(3) dopamine receptor [6] = molecular target: T2, D(3) dopamine receptor; assay: Potency index, ratio of quinpirole EC50 to compound EC50 for agonist activity at human D3 receptor expressed in HEK293 cells; type: functional, cell-based
D(2) dopamine receptor [7] = molecular target: T1, D(2) dopamine receptor; assay: Displacement of [3H]-sulpiride from human D2 receptor expressed in HEK293 cells at 30 uM after 150 mins by liquid scintillation counting method relative to control; type: cell-based
In short: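 HEK 293 cells transiently transfected with D2R plasmid, kept in serum-free MEM for 4 h and then serum-containing MEM for 24 h, seeded and left overnight. Whole cells were incubated with 2.2 nM [3H]-sulpiride plus test compound for 150 min at 4 °C, rinsed with ice-cold MEM, and lysed in 1% SDS. Bound radioactivity was read by liquid scintillation counting.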

T1 sequence (P14416 whole entry): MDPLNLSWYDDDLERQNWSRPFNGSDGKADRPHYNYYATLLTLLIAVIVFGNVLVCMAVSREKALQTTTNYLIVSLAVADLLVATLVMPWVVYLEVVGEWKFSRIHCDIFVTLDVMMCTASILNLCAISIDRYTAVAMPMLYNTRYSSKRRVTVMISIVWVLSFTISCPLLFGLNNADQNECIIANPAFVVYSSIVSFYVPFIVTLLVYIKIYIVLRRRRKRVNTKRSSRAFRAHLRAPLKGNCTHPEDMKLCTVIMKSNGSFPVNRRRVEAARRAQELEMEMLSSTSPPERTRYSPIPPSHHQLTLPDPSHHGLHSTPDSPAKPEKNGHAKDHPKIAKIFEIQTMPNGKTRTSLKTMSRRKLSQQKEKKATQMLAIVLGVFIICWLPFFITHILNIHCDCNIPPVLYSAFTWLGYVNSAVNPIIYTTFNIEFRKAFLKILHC

Row | inhibition (D(2) dopamine receptor [1]) | SMILES | further results
1 | -6.3% | O=C1c2ccccc2C(=O)N1CCCCN1CCN(c2ccc(F)cc2)CC1 | 
2 |  | O=C(NCCCCN1CCN(c2cccc(Cl)c2Cl)CC1)c1cc2ccccc2[nH]1 | EC50 (D(3) dopamine receptor [2]): 0.026 nM
3 |  | O=C(CCCCN1CCN(c2ccccc2F)CC1)Nc1nc2ccccc2s1 | Ratio Ki (Homo sapiens): 45
4 | -4.7% | O=C1c2ccccc2C(=O)N1CCCCN1CCN(c2cc(C(F)(F)F)ccc2F)CC1 | 
5 | 37.9% and 44% | O=C1c2ccccc2C(=O)N1CCCCN1CCN(c2cccc(C(F)(F)F)c2)CC1 | 
6 | 17.7% | O=C1c2ccccc2C(=O)N1CCCCN1CCN(c2cccc(F)c2F)CC1 | Ki (D(3) dopamine receptor [3]): 19.3 nM; Ki (D(2) dopamine receptor [4]): 2160 nM; Ratio Ki (Homo sapiens): 112; Ratio Ki (D(3) dopamine receptor [5]): 21; EC50 (D(3) dopamine receptor [2]): 0.00048 nM; Ratio EC50 (D(3) dopamine receptor [6]): 199 to 200
7 | 64.8% | O=C1c2ccccc2C(=O)N1CCCCN1CCN(c2cccc(Cl)c2)CC1 | 
8 | 22.7% | O=C(NCCCCN1CCN(c2ccc(Cl)cc2Cl)CC1)c1cc2ccccc2[nH]1 | inhibition (D(2) dopamine receptor [7]): < 50%; Ki (D(2) dopamine receptor [4]): > 23900 nM
9 | 30.2% | O=C1c2ccccc2C(=O)N1CCCCN1CCN(c2ccc(Cl)cc2Cl)CC1 | 
10 | 31.8% | O=C1c2ccccc2C(=O)N1CCCCN1CCN(c2ccccc2F)CC1 | 
11 |  | O=C(CCCCN1CCN(c2ccc(Cl)cc2Cl)CC1)Nc1nc2ccccc2s1 | Ratio Ki (Homo sapiens): 63.8
12 | 70.3% | O=C1c2ccccc2C(=O)N1CCCCN1CCN(c2cccc(Cl)c2Cl)CC1 | 
13 | 2.8% | O=C1c2ccccc2C(=O)N1CCCCN1CCN(c2ccc(Cl)cc2F)CC1 | 
14 | 56.1% | O=C1c2ccccc2C(=O)N1CCCCN1CCC(n2c(=O)[nH]c3cc(Cl)ccc32)CC1 | 
15 | 4.8% | O=C1c2ccccc2C(=O)N1CCCCN1CCN(c2ccc(F)cc2F)CC1 | 
16 | 28.7% | O=C1c2ccccc2C(=O)N1CCCCN1CCN(c2ccccc2Cl)CC1 | 
17 | 92.2% | COc1ccccc1C1CCN(CCCCN2C(=O)c3ccccc3C2=O)CC1 | 
18 | 10.3% | O=C1c2ccccc2C(=O)N1CCCCN1CCN(c2c(F)cccc2F)CC1 | 
19 | 92.2% | CCN1CCCC1CNC(=O)c1cc(S(N)(=O)=O)ccc1OC (configuration not stated) | 

— ChEMBL document CHEMBL4257542, “Design, synthesis, and evaluation of bitopic arylpiperazine-phthalimides as selective dopamine D3 receptor agonists” (Medchemcomm, 2018)
